In assay [1] the test system is Staphylococcus aureus. As to the kind of experiment: Antibacterial activity against methicillin/multi-drug-resistant Staphylococcus aureus assessed as growth inhibition. The format is functional.
A further assay has as its system Aspergillus niger. As to the kind of experiment: Antifungal activity against Aspergillus niger at 1 mg/mL. The format is functional, organism-based.
The test system of the next assay is Rhodotorula glutinis. As to the kind of experiment: Antifungal activity against Rhodotorula glutinis at 1 mg/mL. It is filed as functional, organism-based.
The next assay deals with Candida albicans. As to the kind of experiment: Antifungal activity against Candida albicans at 1 mg/mL. The format is functional, organism-based.
A further assay relates to Bacillus subtilis. As to the kind of experiment: Antibacterial activity against Bacillus subtilis at 1 mg/mL. The format is functional, organism-based.
Assay [2] relates to Staphylococcus aureus. In words: Antibacterial activity against Staphylococcus aureus at 1 mg/mL. The format is functional, organism-based.
The subject of the next assay is HeLa. As to the kind of experiment: Cytotoxicity against human HeLa cells after 48 hrs by MTT assay. The format is functional, cell-based. The method, boiled down:
(§1)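 MTT assay. Cells grown in RPMI1640 or DMEM with 10% fetal bovine serum at 37 °C, 5% CO2. Adherent cells allowed to attach 12 h before dosing; suspended cells seeded at dosing, initial density 1 × 10^5 cells/mL. Tested at 1, 10, 50 and 100 μM for 48 h in triplicate, 5-fluorouracil as positive control. Cells solubilized with DMSO, OD read at 595 nm. IC50 taken from mean-OD versus concentration curves.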
A general note: Formazan colour is commonly taken as a measure of viable cells.

The next assay deals with HepG2. As to the kind of experiment: Cytotoxicity against human HepG2 cells after 48 hrs by MTT assay. It is filed as functional, cell-based. Conditions: HepG2, 48 h. The essentials: as §1

Converted amounts (≈) assume the structure as drawn. The source made the active and inactive calls. The calls are words filed in the database; no cut-off is given here.

The MIC50 is the lowest concentration that inhibits either 50% of growth or 50% of the strains tested, depending on the study. The term IC50 denotes the concentration that gives 50% inhibition.

Consider `C=C1[C@H]2C[C@]3(C)C(C)=CCC[C@H]3[C@]1(C)CC1=C2C(=O)C=C(OCC)C1=O`, for which the MIC50 with Staphylococcus aureus [1] worked out at 0.2 µg/mL (≈ 0.567 µM).

For the molecule `CC1=CCC[C@H]2[C@]3(C)CC4=CC(=O)C=C[C@@]4(O)[C@]3(C)CC[C@]12C`, the result in the assay with Aspergillus niger, with Rhodotorula glutinis, in the assay on Candida albicans, with Bacillus subtilis and with Staphylococcus aureus [2] was inactive.

For the molecule `O=c1[nH]cc(F)c(=O)[nH]1` [FLUOROURACIL], the half-inhibitory concentration (IC50) with HeLa is 2.3 µM; in the assay on HepG2 it was 7.6 µM.

`CC1=CC[C@H]2[C@H]3[C@](C)(CC4=CC(=O)C=C[C@@]42O)[C@@H](C)CC[C@]13C`: the result in the assay with Aspergillus niger, in the assay with Rhodotorula glutinis, with Candida albicans, in the assay with Bacillus subtilis and with Staphylococcus aureus [2] was inactive.

As for `C=C1CC[C@@H]2C3=C(C[C@]4(C)[C@@H](C)CC[C@@]1(C)[C@@H]24)C(=O)C(OCC)=CC3=O`, the figures for the IC50 in the assay with HeLa and in the assay with HepG2 were 7.1 µM and 9.4 µM, respectively. In addition, the result with Aspergillus niger, with Rhodotorula glutinis, with Candida albicans, in the assay with Bacillus subtilis and in the assay with Staphylococcus aureus [2] was inactive.

Source of the values: ChEMBL document CHEMBL3108717, “Dysideanones A-C, unusual sesquiterpene quinones from the South China Sea sponge Dysidea avara” (J Nat Prod, 2014).
